From ChEMBL document CHEMBL1139834, “Synthesis and structure-activity relationships of new benzodioxinic lactones as potential anticancer drugs” (J Med Chem, 2007)

What was measured:
Type in all cases: functional
MOLT-4 = assay: Antitumor activity against human MOLT4 cell line
Outline: (§1)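 Human tumour cell line panel. GI50 is the concentration giving 50% growth inhibition, averaged over at least two determinations. LC50 is the concentration killing 50% of cells in a […] assay.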

T47D = assay: Antitumor activity against human T47D cell line
Outline: (§2)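 Human tumour cell lines from a selected panel. GI50 is the concentration giving 50% growth inhibition, averaged from at least two determinations. LC50 is the concentration killing 50% of cells in a […] assay.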

MDA-MB-435 = assay: Antitumor activity against human MDA-MB-435 cell line; outline: as §1
Malme-3M = assay: Antitumor activity against human MALME3M cell line; outline: as §1
OVCAR-3 = assay: Antitumor activity against human OVCAR-3 cell line; outline: as §1
SR = assay: Antitumor activity against human SR cell line; outline: as §2
TK-10 = assay: Antitumor activity against human TK10 cell line; outline: as §2
DU-145 = assay: Antitumor activity against human DU145 cell line; outline: as §1
SNB-19 = assay: Antitumor activity against human SNB19 cell line; outline: as §1
OVCAR-5 = assay: Antitumor activity against human OVCAR5 cell line; outline: as §1
UO-31 = assay: Antitumor activity against human UO31 cell line; outline: as §2
COLO 205 = assay: Antitumor activity against human Colo205 cell line; outline: as §1
L1210 = assay: Cell cycle arrest in mouse L1210 cell line by accumulation at G2/M phase at 5 uM after 24 hrs
Outline: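 L1210 cells in RPMI 1640 with 2 mM L-glutamine, penicillin, streptomycin and 20% heat-inactivated horse serum, 5% CO2, 37 °C, exposed to several drug concentrations. Cells fixed in 70% ethanol, washed, stained 30 min at room temperature with propidium iodide plus RNAse in PBS, then flow cytometry. Read-out is percentage of cells in each cycle phase after 24 h exposure.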

NCI-H322M = assay: Antitumor activity against human NCI-H322M cell line; outline: as §1
NCI-H522 = assay: Antitumor activity against human NCI-H522 cell line; outline: as §1
HCT-116 = assay: Antitumor activity against human HCT116 cell line; outline: as §1
NCI-H226 = assay: Antitumor activity against human NCI-H226 cell line; outline: as §1
[1] = read-out: LC50 (the source's name)

CCCCc1c2c(c(C)c3c1C(=O)OC3)Oc1ccccc1O2 gave a GI50 (MOLT-4) of 0.447 µM, a CC50 (MOLT-4; [1]) of 100 µM and a GI50 (T47D) of 6.46 µM. It also gave a CC50 (T47D; [1]) of 100 µM, a GI50 (MDA-MB-435) of 0.158 µM and a CC50 (MDA-MB-435; [1]) of 40 µM. It also gave a GI50 (Malme-3M) of 0.447 µM, a CC50 (Malme-3M; [1]) of 100 µM and a GI50 (OVCAR-3) of 0.525 µM. The CC50 (OVCAR-3; [1]) was 100 µM, the GI50 (SR) was 0.132 µM and the CC50 (SR; [1]) was 100 µM. For the same compound, the GI50 (TK-10) was 1.51 µM, the CC50 (TK-10; [1]) was 100 µM and the GI50 (DU-145) was 1.82 µM. The CC50 (DU-145; [1]) was 100 µM, the GI50 (SNB-19) was 0.589 µM and the CC50 (SNB-19; [1]) was 100 µM. For the same compound, the GI50 (OVCAR-5) was 7.59 µM, the CC50 (OVCAR-5; [1]) was 100 µM and the GI50 (UO-31) was 2.24 µM. It also gave a CC50 (UO-31; [1]) of 100 µM, a GI50 (COLO 205) of 0.741 µM and a CC50 (COLO 205; [1]) of 100 µM. It also gave an Activity (L1210) of 67%, a GI50 (NCI-H322M) of 0.933 µM and a CC50 (NCI-H322M; [1]) of 100 µM. For the same compound, the GI50 (NCI-H522) was 0.234 µM, the CC50 (NCI-H522; [1]) was 100 µM and the GI50 (HCT-116) was 0.38 µM. It also gave a CC50 (HCT-116; [1]) of 50 µM, a GI50 (NCI-H226) of 1.86 µM and a CC50 (NCI-H226; [1]) of 100 µM.
